Measured values: ChEMBL document CHEMBL1949512, “RO4383596, an orally active KDR, FGFR, and PDGFR inhibitor: synthesis and biological evaluation” (Bioorg Med Chem, 2005)

Legend:
[1] = biological target: Platelet-derived growth factor receptor (Homo sapiens, UniProt P09619+P16234); test: Inhibition of human recombinant His-tagged intracellular domain of PDGFR using biotin-EEEEYFELV as substrate by HTRF assay
[2] = biological target: T1, Vascular endothelial growth factor receptor 2 (Homo sapiens, UniProt P35968); test: Inhibition of human recombinant EE-tagged intracellular domain of KDR using biotin-EEEEYFELVAKKKK as substrate by HTRF assay
T1 sequence (P35968 whole entry, the tested form may be a part): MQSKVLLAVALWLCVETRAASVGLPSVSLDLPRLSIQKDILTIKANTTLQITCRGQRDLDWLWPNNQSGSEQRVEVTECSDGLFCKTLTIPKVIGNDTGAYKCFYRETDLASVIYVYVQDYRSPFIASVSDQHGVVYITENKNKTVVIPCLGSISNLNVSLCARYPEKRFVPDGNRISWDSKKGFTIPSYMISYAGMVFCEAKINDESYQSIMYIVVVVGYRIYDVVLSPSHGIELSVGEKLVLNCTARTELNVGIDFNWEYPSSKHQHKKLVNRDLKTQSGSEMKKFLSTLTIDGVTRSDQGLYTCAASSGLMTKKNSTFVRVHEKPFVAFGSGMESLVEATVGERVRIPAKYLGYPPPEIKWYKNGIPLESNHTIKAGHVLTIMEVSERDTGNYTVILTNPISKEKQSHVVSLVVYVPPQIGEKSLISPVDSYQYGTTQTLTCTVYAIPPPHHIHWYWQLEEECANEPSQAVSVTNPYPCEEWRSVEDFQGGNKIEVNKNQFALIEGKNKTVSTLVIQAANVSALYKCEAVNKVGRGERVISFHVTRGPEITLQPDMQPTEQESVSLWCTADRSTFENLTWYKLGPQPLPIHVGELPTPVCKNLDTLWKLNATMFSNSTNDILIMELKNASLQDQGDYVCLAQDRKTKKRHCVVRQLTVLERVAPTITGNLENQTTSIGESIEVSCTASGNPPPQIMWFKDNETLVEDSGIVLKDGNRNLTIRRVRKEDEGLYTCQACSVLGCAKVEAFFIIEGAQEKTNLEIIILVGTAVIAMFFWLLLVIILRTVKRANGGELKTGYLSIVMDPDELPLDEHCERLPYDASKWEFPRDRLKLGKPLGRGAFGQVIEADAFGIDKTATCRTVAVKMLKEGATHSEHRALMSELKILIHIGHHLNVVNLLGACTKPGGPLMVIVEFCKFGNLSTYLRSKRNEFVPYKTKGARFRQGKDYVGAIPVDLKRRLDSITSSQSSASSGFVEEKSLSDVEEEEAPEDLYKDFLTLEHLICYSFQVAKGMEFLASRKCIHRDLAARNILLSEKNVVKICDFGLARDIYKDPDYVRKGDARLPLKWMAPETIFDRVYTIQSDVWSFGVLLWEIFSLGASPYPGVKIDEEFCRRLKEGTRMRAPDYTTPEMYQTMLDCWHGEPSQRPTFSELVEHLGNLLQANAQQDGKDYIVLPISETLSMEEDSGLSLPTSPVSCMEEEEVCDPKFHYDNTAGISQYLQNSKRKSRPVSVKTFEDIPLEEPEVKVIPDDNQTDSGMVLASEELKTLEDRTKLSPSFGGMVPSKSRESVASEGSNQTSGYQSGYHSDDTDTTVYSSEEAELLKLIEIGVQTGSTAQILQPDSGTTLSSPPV

[3] = biological target: Epidermal growth factor receptor (Homo sapiens, UniProt P00533); test: Inhibition of human recombinant His-tagged intracellular domain of EGFR using biotin-EEEEYFELV as substrate by HTRF assay
Chain of Epidermal growth factor receptor (P00533 whole entry, the tested form may be a part): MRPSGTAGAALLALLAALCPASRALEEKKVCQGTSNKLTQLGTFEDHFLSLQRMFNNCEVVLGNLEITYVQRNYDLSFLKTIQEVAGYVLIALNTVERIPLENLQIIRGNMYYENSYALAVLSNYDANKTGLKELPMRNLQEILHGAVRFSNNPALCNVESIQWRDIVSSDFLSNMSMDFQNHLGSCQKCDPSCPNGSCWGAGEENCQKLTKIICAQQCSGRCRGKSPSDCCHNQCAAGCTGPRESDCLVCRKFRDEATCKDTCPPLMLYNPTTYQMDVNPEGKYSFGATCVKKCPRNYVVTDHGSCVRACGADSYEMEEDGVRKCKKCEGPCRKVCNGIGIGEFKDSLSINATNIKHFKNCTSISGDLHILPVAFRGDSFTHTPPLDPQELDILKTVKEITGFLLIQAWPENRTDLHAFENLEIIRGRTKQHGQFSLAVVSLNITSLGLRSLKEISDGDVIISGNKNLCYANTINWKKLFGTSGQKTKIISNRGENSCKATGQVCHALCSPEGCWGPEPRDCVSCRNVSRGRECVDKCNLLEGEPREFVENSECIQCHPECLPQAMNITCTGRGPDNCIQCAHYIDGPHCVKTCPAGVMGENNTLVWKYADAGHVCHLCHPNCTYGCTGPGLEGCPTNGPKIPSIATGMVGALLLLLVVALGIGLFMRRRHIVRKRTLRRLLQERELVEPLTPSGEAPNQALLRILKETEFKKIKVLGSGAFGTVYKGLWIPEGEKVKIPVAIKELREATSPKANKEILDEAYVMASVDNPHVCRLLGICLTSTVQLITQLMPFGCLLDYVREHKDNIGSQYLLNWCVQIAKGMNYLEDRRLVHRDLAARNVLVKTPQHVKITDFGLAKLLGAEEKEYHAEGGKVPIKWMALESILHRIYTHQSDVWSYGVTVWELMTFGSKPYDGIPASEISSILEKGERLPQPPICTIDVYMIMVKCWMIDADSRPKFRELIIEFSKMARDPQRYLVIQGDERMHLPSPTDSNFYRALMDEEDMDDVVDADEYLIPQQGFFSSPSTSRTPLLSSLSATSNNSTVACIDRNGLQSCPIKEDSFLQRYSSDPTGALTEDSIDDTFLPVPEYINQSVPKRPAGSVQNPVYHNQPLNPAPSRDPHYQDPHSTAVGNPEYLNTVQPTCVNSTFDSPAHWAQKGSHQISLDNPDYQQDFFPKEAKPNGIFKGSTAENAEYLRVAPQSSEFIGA

[4] = biological target: Fibroblast growth factor receptor (Homo sapiens, UniProt P22607+P11362+P22455+P21802); test: Inhibition of human recombinant GST-tagged intracellular domain of FGFR using biotin-EEEEYFELV as substrate by HTRF assay
[5] = biological target: T1, Vascular endothelial growth factor receptor 2; test: Inhibition of KDR autophosphorylation in HUVEC by Western blot analysis
Summary of the method: (§1)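 HUVECs at passages 2–4 were grown to 70% confluency and serum-starved 18 h in EBM-2 with 1.0% HI-FBS. Compound was added 1 h before 50 ng/mL rhVEGF. Cells were lysed on ice 5 min after stimulation and lysates immunoblotted, with actin used to normalize loading.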

[6] = biological target: T1, Vascular endothelial growth factor receptor 2; test: Inhibition of KDR in HUVEC assessed as AKT phosphorylation by Western blot analysis; summary of the method: as §1
[7] = biological target: T1, Vascular endothelial growth factor receptor 2; test: Inhibition of KDR in HUVEC assessed as ERK1/2 phosphorylation by Western blot analysis; summary of the method: as §1

IC50 [1] [nM] | IC50 [2] [nM] | IC50 [3] [nM] | IC50 [4] [nM] | inhibition [5] | inhibition [6] | inhibition [7] | Structure (SMILES)
28 | 12 | 239 | 35 |  |  |  | COc1ccc(N2Cc3cnc(Nc4ccccc4)nc3N([C@@H]3CC[C@@H](O)C3)C2=O)cc1
33 | 15 | 365 | 37 |  |  |  | COc1ccc(N2Cc3cnc(Nc4ccccc4)nc3N([C@H]3CC[C@H](O)C3)C2=O)cc1
 |  |  |  | Dose-dependent effect | Dose-dependent effect | Dose-dependent effect | COc1ccc(N2Cc3cnc(Nc4ccccc4)nc3N([C@@H]3CC[C@@H](O)C3)C2=O)cc1 (racemic)
